ChEMBL document CHEMBL1127493, “Glycylcyclines. 1. A new generation of potent antibacterial agents through modification of 9-aminotetracyclines” (1994)
≈ marks a conversion by molar mass, not a printed value.

Assays:
Type in all cases: functional
[1] = test system: Staphylococcus aureus; assay: In vitro minimum inhibitory concentration against Staphylococcus aureus smith (sensitive).
Summary of the method: (§1)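 Agar dilution on Mueller–Hinton II agar; inoculum (1-5) × 10^5 CFU/mL; antibiotic concentrations 32–0.004 µg/mL; plates incubated 18 h at 35 °C in forced-air incubator. MIC taken as lowest concentration inhibiting growth of the test organism (tetracycline-sensitive and tetracycline-resistant strains).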

[2] = test system: Escherichia coli; assay: In vitro minimum inhibitory concentration against Escherichia coli UBMS 90-5 (sensitive).; summary of the method: as §1
[3] = test system: Staphylococcus aureus; assay: In vitro minimum inhibitory concentration against Staphylococcus aureus UBMS 88-7 (tet K efflux).; summary of the method: as §1
[4] = test system: Escherichia coli; assay: In vitro minimum inhibitory concentration against Escherichia coli UBMS 90-4 (tet M ribosomal protection).; summary of the method: as §1
[5] = test system: Escherichia coli; assay: In vitro minimum inhibitory concentration against Escherichia coli J3272 (tet C efflux).; summary of the method: as §1
[6] = test system: Escherichia coli; assay: In vitro minimum inhibitory concentration against Escherichia coli UBMS 88-1 (tet B efflux).; summary of the method: as §1
[7] = test system: Staphylococcus aureus; assay: In vitro minimum inhibitory concentration against Staphylococcus aureus UBMS 90-1 (tet M ribosomal protection).; summary of the method: as §1
[8] = test system: Enterococcus faecalis; assay: In vitro minimum inhibitory concentration against Enterococcus faecalis ATCC 29212.; summary of the method: as §1
[9] = test system: Escherichia coli; assay: In vitro minimum inhibitory concentration against Escherichia coli PRP-1 (tet A efflux).; summary of the method: as §1
[10] = test system: Staphylococcus aureus; assay: In vitro minimum inhibitory concentration against Staphylococcus aureus UBMS 90-3 (sensitive).; summary of the method: as §1
[11] = test system: Escherichia coli; assay: In vitro minimum inhibitory concentration against Escherichia coli J3272 (tet D efflux).; summary of the method: as §1

| MIC [1] | MIC [2] | MIC [3] | MIC [4] | MIC [5] | MIC [6] | MIC [7] | MIC [8] | MIC [9] | MIC [10] | MIC [11] | Structure (SMILES) |
| --- | --- | --- | --- | --- | --- | --- | --- | --- | --- | --- | --- |
| 0.25 µg/mL (≈ 0.486 µM) | 8 µg/mL (≈ 15.5 µM) | 8 µg/mL (≈ 15.5 µM) | 4 µg/mL (≈ 7.77 µM) | > 32 µg/mL | > 32 µg/mL | 1 µg/mL (≈ 1.94 µM) | 0.25 µg/mL (≈ 0.486 µM) | > 32 µg/mL | 0.25 µg/mL (≈ 0.486 µM) | – | CC(=O)Nc1cc(N(C)C)c2c(c1O)C(O)=C1C(=O)[C@]3(O)C(O)=C(C(N)=O)C(=O)[C@@H](N(C)C)C3CC1C2 (stereo partly drawn) |
| 0.03 µg/mL (≈ 0.0568 µM) | 0.5 µg/mL (≈ 0.946 µM) | 0.25 µg/mL (≈ 0.473 µM) | 8 µg/mL (≈ 15.1 µM) | 32 µg/mL (≈ 60.5 µM) | 16 µg/mL (≈ 30.3 µM) | 0.5 µg/mL (≈ 0.946 µM) | 0.06 µg/mL (≈ 0.114 µM) | 32 µg/mL (≈ 60.5 µM) | 0.03 µg/mL (≈ 0.0568 µM) | – | CCN(CC)c1cc(NC=O)c(O)c2c1CC1CC3[C@H](N(C)C)C(=O)C(C(N)=O)=C(O)[C@@]3(O)C(=O)C1=C2O (stereo partly drawn) |
| 0.25 µg/mL | 2 µg/mL | 4 µg/mL | 1 µg/mL | 4 µg/mL | 1 µg/mL | 0.5 µg/mL | 0.06 µg/mL | 8 µg/mL | 0.12 µg/mL | 0.5 µg/mL | CN(C)CC(=O)Nc1cc(I)c2c(c1O)C(=O)C1=C(O)[C@]3(O)C(O)=C(C(N)=O)C(=O)[C@@H](N(C)C)C3CC1C2.Cl (stereo partly drawn) |
| 0.03 µg/mL | 0.5 µg/mL | 16 µg/mL | 32 µg/mL | > 32 µg/mL | > 32 µg/mL | 4 µg/mL | 0.25 µg/mL | > 32 µg/mL | 0.03 µg/mL | – | CN(C)[C@@H]1C(=O)C(C(N)=O)=C(O)[C@@]2(O)C(=O)C3=C(O)c4c(O)c(NC=O)cc(I)c4CC3CC12.O=S(=O)(O)O (stereo partly drawn) |
| 0.06 µg/mL | 0.5 µg/mL | 0.25 µg/mL | 8 µg/mL | 16 µg/mL | 32 µg/mL | 0.5 µg/mL | 0.25 µg/mL | 4 µg/mL | 0.06 µg/mL | 8 µg/mL | CN(C)c1cc(N)c(O)c2c1CC1CC3[C@H](N(C)C)C(=O)C(C(N)=O)=C(O)[C@@]3(O)C(=O)C1=C2O.Cl (stereo partly drawn) |
| < 0.015 µg/mL | 4 µg/mL | 0.5 µg/mL | > 32 µg/mL | > 32 µg/mL | > 32 µg/mL | 0.5 µg/mL | 0.12 µg/mL | > 32 µg/mL | 0.03 µg/mL | – | CN(C)[C@@H]1C(=O)C(C(N)=O)=C(O)[C@@]2(O)C(=O)C3=C(O)c4c(O)c(N)cc(I)c4CC3CC12.O=S(=O)(O)O (stereo partly drawn) |
| 0.12 µg/mL | 8 µg/mL | 32 µg/mL | 8 µg/mL | > 32 µg/mL | > 32 µg/mL | 2 µg/mL | 0.25 µg/mL | > 32 µg/mL | 0.12 µg/mL | 0.5 µg/mL | CC(=O)Nc1ccc2c(c1O)C(O)=C1C(=O)[C@]3(O)C(O)=C(C(N)=O)C(=O)[C@@H](N(C)C)C3CC1C2.O=S(=O)(O)O (stereo partly drawn) |
| 1 µg/mL | 2 µg/mL | > 32 µg/mL | 1 µg/mL | 32 µg/mL | 2 µg/mL | 2 µg/mL | 0.25 µg/mL | 32 µg/mL | 0.5 µg/mL | 2 µg/mL | CN(C)c1cc(NC(=O)CN)c(O)c2c1CC1CC3[C@H](N(C)C)C(=O)C(C(N)=O)=C(O)[C@@]3(O)C(=O)C1=C2O.O=C(O)C(F)(F)F (stereo partly drawn) |
| 0.12 µg/mL | 16 µg/mL | 16 µg/mL | > 128 µg/mL | > 128 µg/mL | > 128 µg/mL | 1 µg/mL | 0.25 µg/mL | > 128 µg/mL | 0.12 µg/mL | – | CC(=O)Nc1cc(I)c2c(c1O)C(O)=C1C(=O)[C@]3(O)C(O)=C(C(N)=O)C(=O)[C@@H](N(C)C)C3CC1C2.O=S(=O)(O)O (stereo partly drawn) |
| 0.03 µg/mL | 0.25 µg/mL | > 32 µg/mL | 1 µg/mL | > 32 µg/mL | 32 µg/mL | 1 µg/mL | 0.06 µg/mL | > 32 µg/mL | < 0.015 µg/mL | – | CN(C)[C@@H]1C(=O)C(C(N)=O)=C(O)[C@@]2(O)C(=O)C3=C(O)c4c(ccc(NC=O)c4O)CC3CC12.O=S(=O)(O)O (stereo partly drawn) |
| 0.03 µg/mL (≈ 0.0599 µM) | 0.25 µg/mL (≈ 0.499 µM) | 4 µg/mL (≈ 7.99 µM) | 1 µg/mL (≈ 2 µM) | > 32 µg/mL | > 32 µg/mL | 0.06 µg/mL (≈ 0.12 µM) | 0.03 µg/mL (≈ 0.0599 µM) | 16 µg/mL (≈ 32 µM) | 0.03 µg/mL (≈ 0.0599 µM) | 8 µg/mL (≈ 16 µM) | CN(C)c1cc(NC=O)c(O)c2c1CC1CC3[C@H](N(C)C)C(=O)C(C(N)=O)=C(O)[C@@]3(O)C(=O)C1=C2O (stereo partly drawn) |
| 0.12 µg/mL | 0.12 µg/mL | 1 µg/mL | 0.12 µg/mL | 0.5 µg/mL | 0.25 µg/mL | 0.12 µg/mL | 0.03 µg/mL | 1 µg/mL | 0.06 µg/mL | 0.12 µg/mL | CN(C)CC(=O)Nc1ccc2c(c1O)C(=O)C1=C(O)[C@]3(O)C(O)=C(C(N)=O)C(=O)[C@@H](N(C)C)C3CC1C2.Cl (stereo partly drawn) |
| 0.03 µg/mL | 1 µg/mL | 4 µg/mL | 16 µg/mL | > 32 µg/mL | > 32 µg/mL | 8 µg/mL | 0.5 µg/mL | 32 µg/mL | < 0.015 µg/mL | – | CN(C)[C@@H]1C(=O)C(C(N)=O)=C(O)[C@@]2(O)C(=O)C3=C(O)c4c(ccc(N)c4O)CC3CC12.O=S(=O)(O)O (stereo partly drawn) |
| 0.12 µg/mL (≈ 0.221 µM) | 32 µg/mL (≈ 59 µM) | 2 µg/mL (≈ 3.69 µM) | 32 µg/mL (≈ 59 µM) | > 32 µg/mL | 32 µg/mL (≈ 59 µM) | 2 µg/mL (≈ 3.69 µM) | 0.25 µg/mL (≈ 0.461 µM) | > 32 µg/mL | 0.12 µg/mL (≈ 0.221 µM) | – | CCN(CC)c1cc(NC(C)=O)c(O)c2c1CC1CC3[C@H](N(C)C)C(=O)C(C(N)=O)=C(O)[C@@]3(O)C(=O)C1=C2O (stereo partly drawn) |
| 0.5 µg/mL | 1 µg/mL | 1 µg/mL | 1 µg/mL | 4 µg/mL | 1 µg/mL | 0.5 µg/mL | 0.25 µg/mL | 4 µg/mL | 0.5 µg/mL | 0.5 µg/mL | CCN(CC)c1cc(NC(=O)CN(C)C)c(O)c2c1CC1CC3[C@H](N(C)C)C(=O)C(C(N)=O)=C(O)[C@@]3(O)C(=O)C1=C2O.Cl (stereo partly drawn) |
| 0.03 µg/mL | 1 µg/mL | 0.06 µg/mL | 32 µg/mL | 4 µg/mL | 2 µg/mL | 2 µg/mL | 0.12 µg/mL | 2 µg/mL | 0.03 µg/mL | – | CCN(CC)c1cc(N)c(O)c2c1CC1CC3[C@H](N(C)C)C(=O)C(C(N)=O)=C(O)[C@@]3(O)C(=O)C1=C2O.Cl (stereo partly drawn) |

| Structure (SMILES) | MIC [1] | MIC [2] | MIC [3] | MIC [4] | MIC [5] | MIC [6] | MIC [7] | MIC [8] | MIC [9] | MIC [10] | MIC [11] |
| --- | --- | --- | --- | --- | --- | --- | --- | --- | --- | --- | --- |
| CN(C)[C@@H]1C(O)=C(C(N)=O)C(=O)[C@@]2(O)C(O)=C3C(=O)c4c(O)cccc4[C@@](C)(O)[C@H]3C[C@@H]12 [TETRACYCLINE] | 0.25 µg/mL (≈ 0.563 µM) | 1 µg/mL (≈ 2.25 µM) | > 32 µg/mL | > 32 µg/mL | > 32 µg/mL | > 32 µg/mL | > 32 µg/mL | – | 32 µg/mL (≈ 72 µM) | 0.25 µg/mL (≈ 0.563 µM) | 32 µg/mL (≈ 72 µM) |
| CN(C)CC(=O)Nc1cc(N(C)C)c2c(c1O)C(=O)C1=C(O)[C@]3(O)C(O)=C(C(N)=O)C(=O)[C@@H](N(C)C)C3CC1C2.Cl (stereo partly drawn) | 0.12 µg/mL | 0.25 µg/mL | 2 µg/mL | 0.25 µg/mL | 1 µg/mL | 0.25 µg/mL | 0.25 µg/mL | 0.06 µg/mL | 2 µg/mL | 0.06 µg/mL | 0.12 µg/mL |
| CN(C)c1ccc(O)c2c1C[C@H]1C[C@H]3[C@H](N(C)C)C(O)=C(C(N)=O)C(=O)[C@@]3(O)C(O)=C1C2=O [MINOCYCLINE] | 0.12 µg/mL (≈ 0.262 µM) | 1 µg/mL (≈ 2.19 µM) | 0.25 µg/mL (≈ 0.546 µM) | > 32 µg/mL | 4 µg/mL (≈ 8.74 µM) | 16 µg/mL (≈ 35 µM) | 4 µg/mL (≈ 8.74 µM) | – | 4 µg/mL (≈ 8.74 µM) | 0.12 µg/mL (≈ 0.262 µM) | 8 µg/mL (≈ 17.5 µM) |
